The values that follow come from article PMC5006629 (Chemical & pharmaceutical bulletin, 2013).

For the first assay, the system named is human HT-29 colon tumor cell line. The experiment in a line: HT-29 tumor cell growth inhibition. Type of assay: cell-based. Particulars: HT-29 cell line; positive control. In a few lines:
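Human HT-29 colon tumour cells. Two-stage screen: test compounds first tested at one concentration in triplicate for % growth inhibition.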
For the compound `Cc1[nH]c(=O)c(C#N)cc1-c1ccncc1` [Milrinone, reference compound], the “induction of apoptosis to the HT-29 cell line (in words)” value is recorded as “inactivity”.

The assay is the same for the next values; noted with them: HT-29 colorectal cancer cell line; 50 μM; triplicate.
Take “6-(2-Bromophenyl)-4-(2-ethoxyphenyl)-2-oxo-1,2-dihydropyridine-3-carbonitrile [Compound 4]”: the “HT-29 growth inhibition: % Growth inhibition at 50 μM” value came out at 68%.

The assay is the same for the next values; noted with them: Homo sapiens, HT-29, read-out: HT-29 growth inhibition: IC50.
Broadly, the IC50 is the concentration that inhibits the measured activity by half. Turning to `CCOc1ccccc1-c1cc(-c2cccc(Br)c2)nc(N)c1C#N` [Compound 2, 2-Amino-6-(3-bromophenyl)-4-(2-ethoxyphenyl)nicotinonitrile], the IC50 is 43 µM.

For `COc1ccccc1-c1cc(-c2ccc(-c3ccc(Br)cc3)cc2)nc(N)c1C#N` [Compound 3, 2-Amino-6-(4′-bromobiphenyl-4-yl)-4-(2-methoxyphenyl)nicotinonitrile], the IC50 stood at 32 µM.

For the compound `N#Cc1c(-c2ccccc2Cl)cc(-c2ccccc2Br)[nH]c1=O` [Compound 5, 6-(2-Bromophenyl)-4-(2-chlorophenyl)-2-oxo-1,2-dihydropyridine-3-carbonitrile], the IC50 was determined as 10.4 µM.

As for `CCOc1ccccc1-c1cc(-c2cccc(Br)c2)nc2ncnc(N)c12` [Compound 6, 7-(3-Bromophenyl)-5-(2-ethoxyphenyl)pyrido[2,3-d]pyrimidin-4-amine], the IC50 came to 18.3 µM.

Consider `COc1ccccc1-c1cc(-c2cccc(Br)c2)nc2nc[nH]c(=O)c12` [Compound 7, 7-(3-Bromophenyl)-5-(2-methoxyphenyl)pyrido[2,3-d]pyrimidin-4(3H)-one], for which the IC50 worked out at 1.34 µM.

For the compound `Cc1[nH]c(=O)c(C#N)cc1-c1ccncc1` [Milrinone, reference compound], the IC50 was more than 50 µM.

The assay is the same for the next values; noted with them: read-out: HT-29 growth inhibition: IC50; HT-29 colorectal cancer cell line; 10 concentrations.
Turning to “6-(2-Bromophenyl)-4-(2-ethoxyphenyl)-2-oxo-1,2-dihydropyridine-3-carbonitrile [Compound 4]”, the IC50 turned out to be 15.5 µM.

In a further assay the target is PDE3B (Homo sapiens, UniProt Q13370).
Chain of PDE3B (Q13370 whole entry): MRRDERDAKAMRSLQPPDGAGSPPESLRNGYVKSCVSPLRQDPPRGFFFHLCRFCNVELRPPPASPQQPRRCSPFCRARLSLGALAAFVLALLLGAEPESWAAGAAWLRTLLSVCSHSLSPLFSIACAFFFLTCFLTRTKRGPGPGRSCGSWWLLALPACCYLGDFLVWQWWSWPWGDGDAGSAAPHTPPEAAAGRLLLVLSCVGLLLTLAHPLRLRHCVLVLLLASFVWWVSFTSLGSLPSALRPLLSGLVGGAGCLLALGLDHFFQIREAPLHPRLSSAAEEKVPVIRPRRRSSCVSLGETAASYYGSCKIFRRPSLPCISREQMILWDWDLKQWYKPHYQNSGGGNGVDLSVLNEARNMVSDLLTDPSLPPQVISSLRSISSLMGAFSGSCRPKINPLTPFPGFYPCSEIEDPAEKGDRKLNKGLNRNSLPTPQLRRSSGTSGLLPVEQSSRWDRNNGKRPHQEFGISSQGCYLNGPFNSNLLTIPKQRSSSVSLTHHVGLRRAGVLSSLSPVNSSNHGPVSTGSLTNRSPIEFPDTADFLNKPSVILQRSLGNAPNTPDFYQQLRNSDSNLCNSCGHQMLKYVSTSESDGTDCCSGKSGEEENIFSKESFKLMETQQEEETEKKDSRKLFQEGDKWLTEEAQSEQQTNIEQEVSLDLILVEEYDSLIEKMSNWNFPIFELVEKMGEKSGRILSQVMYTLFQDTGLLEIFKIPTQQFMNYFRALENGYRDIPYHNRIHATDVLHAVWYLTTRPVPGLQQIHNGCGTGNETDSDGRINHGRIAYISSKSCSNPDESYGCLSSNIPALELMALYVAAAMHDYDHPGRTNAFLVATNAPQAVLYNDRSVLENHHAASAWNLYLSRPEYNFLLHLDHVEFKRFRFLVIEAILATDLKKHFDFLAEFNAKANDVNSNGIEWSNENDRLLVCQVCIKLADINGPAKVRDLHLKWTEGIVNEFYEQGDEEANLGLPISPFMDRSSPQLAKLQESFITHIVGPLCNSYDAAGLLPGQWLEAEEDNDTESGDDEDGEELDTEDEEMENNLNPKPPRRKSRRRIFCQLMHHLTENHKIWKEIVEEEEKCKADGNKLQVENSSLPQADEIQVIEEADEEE
Assay: not given
It counts as biochemical. The note with it: PDE3 inhibition IC50, cAMP, substrate cAMP.
Take `COc1ccccc1-c1cc(-c2ccc(-c3ccc(Br)cc3)cc2)nc(N)c1C#N` [Compound 3, 2-Amino-6-(4′-bromobiphenyl-4-yl)-4-(2-methoxyphenyl)nicotinonitrile]: the IC50 amounted to 35.6 µM.

Consider `N#Cc1c(-c2ccccc2Cl)cc(-c2ccccc2Br)[nH]c1=O` [Compound 5, 6-(2-Bromophenyl)-4-(2-chlorophenyl)-2-oxo-1,2-dihydropyridine-3-carbonitrile], for which it took 6.2 µM to reach half-maximal inhibition (IC50).

For the compound `COc1ccccc1-c1cc(-c2cccc(Br)c2)nc2nc[nH]c(=O)c12` [Compound 7, 7-(3-Bromophenyl)-5-(2-methoxyphenyl)pyrido[2,3-d]pyrimidin-4(3H)-one], half-maximal inhibition (IC50) was put at 24.2 µM.

Still in this assay, the particulars now being: PDE3 inhibition IC50, cGMP, substrate cGMP.
The compound `COc1ccccc1-c1cc(-c2cccc(Br)c2)nc(N)c1C#N` [Compound 1, 2-Amino-6-(3-bromophenyl)-4-(2-methoxyphenyl)nicotinonitrile] showed an IC50 of 4 µM.

Take `COc1ccccc1-c1cc(-c2ccc(-c3ccc(Br)cc3)cc2)nc(N)c1C#N` [Compound 3, 2-Amino-6-(4′-bromobiphenyl-4-yl)-4-(2-methoxyphenyl)nicotinonitrile]: 13.4 µM corresponded to half-maximal inhibition (IC50).

Regarding `N#Cc1c(-c2ccccc2Cl)cc(-c2ccccc2Br)[nH]c1=O` [Compound 5, 6-(2-Bromophenyl)-4-(2-chlorophenyl)-2-oxo-1,2-dihydropyridine-3-carbonitrile], the IC50 worked out at 10.5 µM.

As to `CCOc1ccccc1-c1cc(-c2cccc(Br)c2)nc2ncnc(N)c12` [Compound 6, 7-(3-Bromophenyl)-5-(2-ethoxyphenyl)pyrido[2,3-d]pyrimidin-4-amine], the IC50 came out at 10.9 µM.

In the case of `COc1ccccc1-c1cc(-c2cccc(Br)c2)nc2nc[nH]c(=O)c12` [Compound 7, 7-(3-Bromophenyl)-5-(2-methoxyphenyl)pyrido[2,3-d]pyrimidin-4(3H)-one], the IC50 amounted to 10.8 µM.

The assay is the same for the next values; noted with them: read-out: % PDE3 inhibition at 50 μM, cAMP, substrate cAMP; 50 μM.
By inhibition is commonly meant the relative decrease from the control value, in per cent. As for `COc1ccccc1-c1cc(-c2cccc(Br)c2)nc(N)c1C#N` [Compound 1, 2-Amino-6-(3-bromophenyl)-4-(2-methoxyphenyl)nicotinonitrile], the inhibition at 50 µM is not above 50%.

As to `COc1ccccc1-c1cc(-c2ccc(-c3ccc(Br)cc3)cc2)nc(N)c1C#N` [Compound 3, 2-Amino-6-(4′-bromobiphenyl-4-yl)-4-(2-methoxyphenyl)nicotinonitrile], the inhibition at 50 µM is 55%.

For `N#Cc1c(-c2ccccc2Cl)cc(-c2ccccc2Br)[nH]c1=O` [Compound 5, 6-(2-Bromophenyl)-4-(2-chlorophenyl)-2-oxo-1,2-dihydropyridine-3-carbonitrile], the inhibition at 50 µM was 77%.

For `CCOc1ccccc1-c1cc(-c2cccc(Br)c2)nc2ncnc(N)c12` [Compound 6, 7-(3-Bromophenyl)-5-(2-ethoxyphenyl)pyrido[2,3-d]pyrimidin-4-amine], the inhibition at 50 µM stood at 48%.

As to `COc1ccccc1-c1cc(-c2cccc(Br)c2)nc2nc[nH]c(=O)c12` [Compound 7, 7-(3-Bromophenyl)-5-(2-methoxyphenyl)pyrido[2,3-d]pyrimidin-4(3H)-one], the inhibition at 50 µM amounted to 62%.

As to `Cc1[nH]c(=O)c(C#N)cc1-c1ccncc1` [Milrinone, reference compound], the inhibition at 50 µM came to 77%.

Still in this assay, the particulars now being: read-out: % PDE3 inhibition at 50 μM, cGMP, substrate cGMP; 50 μM.
Take `COc1ccccc1-c1cc(-c2cccc(Br)c2)nc(N)c1C#N` [Compound 1, 2-Amino-6-(3-bromophenyl)-4-(2-methoxyphenyl)nicotinonitrile]: the inhibition at 50 µM was found to be 105%.

As to `CCOc1ccccc1-c1cc(-c2cccc(Br)c2)nc(N)c1C#N` [Compound 2, 2-Amino-6-(3-bromophenyl)-4-(2-ethoxyphenyl)nicotinonitrile], the inhibition at 50 µM is not above 50%.

In the case of `COc1ccccc1-c1cc(-c2ccc(-c3ccc(Br)cc3)cc2)nc(N)c1C#N` [Compound 3, 2-Amino-6-(4′-bromobiphenyl-4-yl)-4-(2-methoxyphenyl)nicotinonitrile], the inhibition at 50 µM turned out to be 85%.

For the compound `N#Cc1c(-c2ccccc2Cl)cc(-c2ccccc2Br)[nH]c1=O` [Compound 5, 6-(2-Bromophenyl)-4-(2-chlorophenyl)-2-oxo-1,2-dihydropyridine-3-carbonitrile], the inhibition at 50 µM is 75%.

In the case of `CCOc1ccccc1-c1cc(-c2cccc(Br)c2)nc2ncnc(N)c12` [Compound 6, 7-(3-Bromophenyl)-5-(2-ethoxyphenyl)pyrido[2,3-d]pyrimidin-4-amine], the inhibition at 50 µM was 85%.

Take `COc1ccccc1-c1cc(-c2cccc(Br)c2)nc2nc[nH]c(=O)c12` [Compound 7, 7-(3-Bromophenyl)-5-(2-methoxyphenyl)pyrido[2,3-d]pyrimidin-4(3H)-one]: the inhibition at 50 µM was found to be 78.6%.

Take `Cc1[nH]c(=O)c(C#N)cc1-c1ccncc1` [Milrinone, reference compound]: the inhibition at 50 µM is 95%.

Still in this assay, the particulars now being: substrate cAMP.
`CCOc1ccccc1-c1cc(-c2cccc(Br)c2)nc2ncnc(N)c12` [Compound 6, 7-(3-Bromophenyl)-5-(2-ethoxyphenyl)pyrido[2,3-d]pyrimidin-4-amine]: the “PDE3 inhibition with cAMP as substrate (in words)” value was “did not inhibit PDE3”.

Still in this assay, the particulars now being: substrate cAMP; 50 μM.
Consider “6-(2-Bromophenyl)-4-(2-ethoxyphenyl)-2-oxo-1,2-dihydropyridine-3-carbonitrile [Compound 4]”, for which the “% PDE3 inhibition at 50 μM, cAMP” value was determined as 70%.

The same assay, now with this note: substrate cGMP; 50 μM.
With “6-(2-Bromophenyl)-4-(2-ethoxyphenyl)-2-oxo-1,2-dihydropyridine-3-carbonitrile [Compound 4]”, the “% PDE3 inhibition at 50 μM, cGMP” value is 72%.
